Activity calls are given as the source filed them. The calls are words filed in the database; no cut-off is given here.
Assays:
[1] = biological target: T1, Histone-lysine N-methyltransferase EHMT2 (Homo sapiens) (UniProt Q96KQ7); assay: Inhibition of recombinant human G9a at 25 uM using biotinylated-Histone H3 peptide (1 to 21 residues) after 30 mins by AlphaLISA assay relative to control
T1 sequence (whole entry): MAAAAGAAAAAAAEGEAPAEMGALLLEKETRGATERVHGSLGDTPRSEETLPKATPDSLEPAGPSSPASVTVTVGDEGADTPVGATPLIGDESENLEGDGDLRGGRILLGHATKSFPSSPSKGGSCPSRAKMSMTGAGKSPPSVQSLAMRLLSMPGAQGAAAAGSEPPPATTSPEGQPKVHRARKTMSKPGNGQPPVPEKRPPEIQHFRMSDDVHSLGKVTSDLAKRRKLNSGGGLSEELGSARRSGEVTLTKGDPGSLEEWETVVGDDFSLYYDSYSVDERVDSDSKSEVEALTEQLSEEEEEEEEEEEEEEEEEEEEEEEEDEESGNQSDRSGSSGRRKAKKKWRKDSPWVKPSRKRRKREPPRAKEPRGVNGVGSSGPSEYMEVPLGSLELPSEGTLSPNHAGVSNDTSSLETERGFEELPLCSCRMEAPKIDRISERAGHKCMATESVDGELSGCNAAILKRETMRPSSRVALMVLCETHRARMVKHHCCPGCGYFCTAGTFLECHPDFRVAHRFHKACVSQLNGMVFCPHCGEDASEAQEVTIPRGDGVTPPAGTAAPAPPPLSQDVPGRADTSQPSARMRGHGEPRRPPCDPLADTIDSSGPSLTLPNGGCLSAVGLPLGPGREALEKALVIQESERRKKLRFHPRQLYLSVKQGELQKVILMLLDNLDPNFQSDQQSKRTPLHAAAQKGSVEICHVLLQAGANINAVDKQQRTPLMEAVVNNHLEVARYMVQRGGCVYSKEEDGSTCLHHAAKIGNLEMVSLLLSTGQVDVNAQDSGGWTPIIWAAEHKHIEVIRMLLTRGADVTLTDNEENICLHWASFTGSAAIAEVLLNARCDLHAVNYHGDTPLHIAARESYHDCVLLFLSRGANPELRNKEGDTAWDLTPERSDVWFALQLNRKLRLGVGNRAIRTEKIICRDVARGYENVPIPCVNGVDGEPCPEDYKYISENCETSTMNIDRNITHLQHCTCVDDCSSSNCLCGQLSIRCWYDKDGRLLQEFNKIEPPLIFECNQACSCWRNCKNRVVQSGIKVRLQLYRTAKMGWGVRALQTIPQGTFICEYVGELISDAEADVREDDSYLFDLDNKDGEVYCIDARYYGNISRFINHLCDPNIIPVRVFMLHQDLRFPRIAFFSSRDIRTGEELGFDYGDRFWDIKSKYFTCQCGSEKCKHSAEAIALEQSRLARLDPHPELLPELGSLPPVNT
In short: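 G9a AlphaLISA at fixed 10 or 25 μM compound: human recombinant G9a 1 nM, 30 min preincubation, then biotinylated H3(1–21) 100 nM plus SAM 15 μM for 30 min at room temperature, pH 8.8 Tris buffer with 0.01% Tween-20; anti-H3K9me2 acceptor and streptavidin donor beads; percent of DMSO control.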

[2] = biological target: T2, Histone-lysine N-methyltransferase EHMT1 (Homo sapiens) (UniProt Q9H9B1); assay: Inhibition of recombinant human GLP at 25 uM using biotinylated-Histone H3 peptide (1 to 21 residues) after 30 mins by AlphaLISA assay relative to control
T2 sequence (whole entry): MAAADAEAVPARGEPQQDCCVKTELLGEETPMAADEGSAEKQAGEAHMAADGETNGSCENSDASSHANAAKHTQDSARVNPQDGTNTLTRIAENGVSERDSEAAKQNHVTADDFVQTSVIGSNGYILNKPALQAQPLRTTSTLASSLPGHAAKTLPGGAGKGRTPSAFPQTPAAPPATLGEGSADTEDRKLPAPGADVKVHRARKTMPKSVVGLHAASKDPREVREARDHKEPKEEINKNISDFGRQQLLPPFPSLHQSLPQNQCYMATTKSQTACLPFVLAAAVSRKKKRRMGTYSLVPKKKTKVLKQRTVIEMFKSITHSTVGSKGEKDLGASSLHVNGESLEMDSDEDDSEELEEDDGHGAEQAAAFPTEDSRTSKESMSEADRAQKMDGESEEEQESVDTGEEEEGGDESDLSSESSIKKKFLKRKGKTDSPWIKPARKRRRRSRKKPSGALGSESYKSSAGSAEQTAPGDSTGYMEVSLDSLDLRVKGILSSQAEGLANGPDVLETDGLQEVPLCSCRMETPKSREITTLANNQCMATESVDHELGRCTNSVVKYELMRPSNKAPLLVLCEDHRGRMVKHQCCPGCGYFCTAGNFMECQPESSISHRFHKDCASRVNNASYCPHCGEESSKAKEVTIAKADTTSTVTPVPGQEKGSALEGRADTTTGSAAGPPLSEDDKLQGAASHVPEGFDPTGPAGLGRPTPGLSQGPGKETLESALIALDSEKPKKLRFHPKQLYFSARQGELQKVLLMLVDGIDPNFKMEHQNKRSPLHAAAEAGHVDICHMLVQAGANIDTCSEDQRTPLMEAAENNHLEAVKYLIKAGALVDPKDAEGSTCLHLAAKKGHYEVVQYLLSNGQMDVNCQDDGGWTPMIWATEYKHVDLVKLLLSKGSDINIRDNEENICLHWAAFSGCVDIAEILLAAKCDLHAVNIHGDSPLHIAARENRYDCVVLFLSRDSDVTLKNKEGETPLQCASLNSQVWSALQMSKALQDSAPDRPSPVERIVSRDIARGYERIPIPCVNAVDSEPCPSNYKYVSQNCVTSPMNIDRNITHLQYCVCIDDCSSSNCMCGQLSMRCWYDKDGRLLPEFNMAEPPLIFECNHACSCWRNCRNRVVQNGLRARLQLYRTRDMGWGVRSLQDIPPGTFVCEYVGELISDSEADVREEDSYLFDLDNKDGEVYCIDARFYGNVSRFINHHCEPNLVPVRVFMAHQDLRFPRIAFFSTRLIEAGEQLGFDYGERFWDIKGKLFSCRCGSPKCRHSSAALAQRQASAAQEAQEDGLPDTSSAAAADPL

[3] = Apparent permeability of the compound after 24 hrs by BBB-PAMPA; format: ADME
[4] = system: MCF7; assay: Cytotoxicity against human MCF7 cells assessed as reduction in cell viability at 0.05 to 50 uM after 24 hrs by MTT assay; format: cell-based; conditions: mcf7, 24 h
In short: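 MCF-7, MDA-MB-231 and U-343 cells exposed 24, 48 and 72 h to 0.05, 0.5, 5 and 50 μM compound; viability by MTT reduction to formazan versus vehicle; mean ± SD of at least three independent experiments.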

[5] = biological target: DNA (cytosine-5)-methyltransferase 3B (Homo sapiens) (UniProt Q9UBC3); assay: Inhibition of N-terminal GST-tagged recombinant full length human DNMT3b (2 to 853 residues) using bacteriophage lambda DNA as substrate preincubated for 20 mins followed by [3H]-SAM and measured after 60 mins by scintillation counting

inhibition [1]: 98%
inhibition [2]: 98%
Papp [3]: 2.3 ×10⁻⁷ cm/s
inhibition [5]: inactive
Compound: COc1cc2c(cc1OCCCN1CCCC1)N=C(C1CCCCC1)CN=C2NC1CCN(C(C)C)CC1
Activity [4]: Non-Toxic

From ChEMBL document CHEMBL4400539, “Discovery of a Novel Chemotype of Histone Lysine Methyltransferase EHMT1/2 (GLP/G9a) Inhibitors: Rational Design, Synthesis, Biological Evaluation, and Co-crystal Structure” (J Med Chem, 2019)
